Consider 10 compounds from ChEMBL document CHEMBL1132234, “Simplified pepstatins: synthesis and evaluation of N-terminally modified analogues” (J Med Chem, 1999).

By pIC50 is commonly meant the IC50 on a negative log10 scale, so that one unit is a factor of ten. A higher pIC50 goes with a small IC50.

pIC50: −log10 of the molar value.

Sequence of Pepsin A (P00791 whole entry): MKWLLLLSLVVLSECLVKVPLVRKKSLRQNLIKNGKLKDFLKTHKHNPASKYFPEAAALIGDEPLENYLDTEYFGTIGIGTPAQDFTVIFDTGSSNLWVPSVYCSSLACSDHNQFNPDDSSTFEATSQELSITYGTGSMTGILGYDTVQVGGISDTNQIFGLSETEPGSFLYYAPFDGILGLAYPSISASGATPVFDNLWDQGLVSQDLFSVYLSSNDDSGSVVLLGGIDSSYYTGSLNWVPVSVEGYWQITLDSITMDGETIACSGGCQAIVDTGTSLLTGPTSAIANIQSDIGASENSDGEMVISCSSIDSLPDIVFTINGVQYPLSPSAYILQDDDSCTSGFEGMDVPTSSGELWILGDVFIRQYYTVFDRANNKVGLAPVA

Target in the first experiment: not listed separately
The experiment can be described thus: (§1) The compound was tested for inhibitory effect towards the pepsin hydrolysis of Horseradish peroxidase. On the set-up: species or system plant. Put shortly:
(§2)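 Pepsin (10 µg ≙ 35 units, freshly prepared) was mixed with DMSO serial dilutions of inhibitor (1.00 mg/mL solution, 1:10 then 1:2 steps), with horseradish peroxidase as protein substrate. Mixtures were serially diluted 1:2 in 0.05 N HCl, and residual peroxidase was read with o-phenylenediamine/H₂O₂ in 0.2 M phosphate pH 6.5 (15 min, room temperature, OD 492 nm). Pepstatin A served as reference. IC50 was determined.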
Take `CCCCCCC(O)[C@H](CC(C)C)NC(=O)[C@@H](NC(=O)[C@@H](NC(=O)C1CC1)C(C)C)C(C)C` (stereo not given in full): the pIC50 is 5.35.
On the same count and under the same terms, under `CC(C)CC(=O)N[C@H](C(=O)N[C@H](C(=O)N[C@@H](CC(C)C)[C@@H](O)CC(=O)N[C@@H](C)C(=O)N[C@@H](CC(C)C)[C@@H](O)CC(=O)O)C(C)C)C(C)C` [PEPSTATIN] stands 7.51.

In the next experiment the target is Pepsin A (Sus scrofa, UniProt P00791). The description is as §1. On the set-up: species or system plant. Put shortly:
as §2
Compound `CCCCCCC(O)[C@H](CC(C)C)NC(=O)[C@@H](NC(=O)[C@@H](NC(=O)CCc1ccccc1)C(C)C)C(C)C` (stereo not given in full) showed a pIC50 of 6.14.
Same read-out and setting: with `CCCCCCC(O)[C@H](CC(C)C)NC(=O)[C@@H](NC(=O)[C@@H](NC(=O)CC(C)(C)C)C(C)C)C(C)C` (stereo not given in full) the figure was 5.96; with `CCCCCCC(O)[C@H](CC(C)C)NC(=O)[C@@H](NC(=O)[C@@H](NC(=O)OCc1ccccc1)C(C)C)C(C)C` (stereo not given in full), 6.16; with `CCCCCCC(O)[C@H](CC(C)C)NC(=O)[C@@H](NC(=O)[C@@H](NC(=O)CC)C(C)C)C(C)C` (stereo not given in full), 5.49.
Same read-out and setting: under `CCCCCCC(O)[C@H](CC(C)C)NC(=O)[C@@H](NC(=O)[C@@H](NC(=O)OC(C)(C)C)C(C)C)C(C)C` (stereo not given in full) stands 6.68; under `CCCCCCC(O)[C@H](CC(C)C)NC(=O)[C@@H](NC(=O)[C@@H](NC(=O)CC(C)C)C(C)C)C(C)C` (stereo not given in full), 6.04; under `CCCCCCC(O)[C@H](CC(C)C)NC(=O)[C@@H](NC(=O)[C@@H](NC(=O)C(C)C)C(C)C)C(C)C` (stereo not given in full), 5.44.
The same measure, in the same setting: with `CCCCCCC(O)[C@H](CC(C)C)NC(=O)[C@@H](NC(=O)[C@@H](NC(=O)OC(C)C)C(C)C)C(C)C` (stereo not given in full) the figure was 5.92.
